Laboratory results published in ChEMBL document CHEMBL2311424, “Inhibitors of human immunodeficiency virus type 1 (HIV-1) attachment 13. Synthesis and profiling of a novel amminium prodrug of the HIV-1 attachment inhibitor BMS-585248” (J Med Chem, 2013).
Each block holds one compound with its values, some of them ahead of it.

Experiments:
[1] = test system: Hepatocyte; assay: Prodrug activation in rat hepatocytes assessed as BMS-585248 formation; format: cell-based
Method in brief: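 In-house isolated rat hepatocytes incubated with prodrug (10 μM final) for 2 h at 37 °C in humidified 95/5% air/CO2; aliquots quenched in ice-cold acetonitrile, centrifuged, prodrug and parent quantified by LC/MS/MS.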

[2] = Prodrug activation in Tris-HCl buffer assessed as BMS-585248 formation at pH 7.4
Method in brief: (§1)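 Prodrug at 10 μM final incubated 60 min at 37 °C in Tris-HCl buffer pH 7.4, rat blood or rat plasma, aerobic. Aliquots quenched with equal volume ice-cold acetonitrile, centrifuged, supernatant analysed by LC/MS/MS for prodrug and parent.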

[3] = Half life in beagle dog at 1 mg/kg, iv; format: ADME, organism-based, Canis lupus familiaris; parameters: dose 1 mg/kg, route intravenous; conditions: in vivo
[4] = AUC in beagle dog at 5 mg/kg, po; format: ADME, organism-based, Canis lupus familiaris; parameters: dose 5 mg/kg, route oral; conditions: plasma
[5] = test system: Liver microsomes; assay: Prodrug activation in rat liver microsomes assessed as BMS-585248 formation; parameters: species or system Microsome
Method in brief: (§2)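 Rat liver cytosol (2 mg/mL) or microsomes (1 mg/mL) incubated with prodrug (10 μM final) and 1 mM NADPH up to 2 h at 37 °C, shaking; anaerobic runs used nitrogen-purged 0.1 M phosphate buffer with 10 mM MgCl2 under humidified nitrogen for 60 min. Acetonitrile quench, LC/MS/MS of prodrug and parent.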

[6] = Volume of distribution in beagle dog at 1 mg/kg, iv; format: ADME, organism-based, Canis lupus familiaris; parameters: dose 1 mg/kg, route intravenous; conditions: in vivo
[7] = test system: Liver; assay: Prodrug activation in rat liver cytosol assessed as BMS-585248 formation; format: tissue-based; method in brief: as §2
[8] = Cmax in beagle dog at 5 mg/kg, po; format: ADME, organism-based, Canis lupus familiaris; parameters: dose 5 mg/kg, route oral; conditions: in vivo
[9] = test system: Plasma; assay: Prodrug activation in rat plasma assessed as BMS-585248 formation; format: cell-free; method in brief: as §1
[10] = test system: Human immunodeficiency virus 1; assay: Antiviral activity against HIV1; format: functional, organism-based
[11] = test system: Canis familiaris; assay: AUC in beagle dog assessed as BMS-585248 level at 5 mg/kg, po; format: ADME, organism-based, Canis lupus familiaris, Plasma; parameters: dose 5 mg/kg, route oral; conditions: in vivo
[12] = Aqueous solubility of the compound; format: physicochemical
[13] = test system: Blood; assay: Prodrug activation in rat blood assessed as BMS-585248 formation; format: tissue-based; method in brief: as §1
[14] = Permeability across human Caco2 cells; format: ADME, cell-based; conditions: Caco-2, read-out: permeability
[15] = Clearance in beagle dog at 1 mg/kg, iv; format: ADME, organism-based, Canis lupus familiaris; parameters: dose 1 mg/kg, route intravenous; conditions: in vivo
[16] = test system: Rattus norvegicus; assay: Cmax in Sprague-Dawley rat assessed as BMS-585248 level at 200 mg/kg, po; format: ADME, organism-based; parameters: dose 200 mg/kg, route oral; conditions: in vivo
Method in brief: (§3)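 Oral dose escalation in male rats, groups of three, dosed by gavage from solutions in water with 0.5% methylcellulose: prodrug trifluoroacetate salt at 5, 25 and 200 mg/kg; parent at 15, 75 and 200 mg/kg. Plasma analysed by LC/MS/MS; noncompartmental PK.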

[17] = AUC in dual cannulated portal vein Sprague-Dawley rat at 5 mg/kg, po; format: ADME, organism-based; parameters: dose 5 mg/kg, route oral; conditions: plasma
[18] = test system: Rattus norvegicus; assay: AUC in Sprague-Dawley rat assessed as BMS-585248 level at 1 mg/kg, iv; format: ADME, organism-based, Plasma; parameters: dose 1 mg/kg, route intravenous; conditions: in vivo
Method in brief: (§4)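 Male rats, groups of three; prodrug trifluoroacetate salt given by IV bolus (1 mg/kg) or oral gavage (5 mg/kg) after overnight fast, both from a 1 mg/mL solution in PEG-400/ethanol 90/10 v/v. Plasma sampled up to 24 h, stored at −20 °C, parent and prodrug quantified by LC/MS/MS; noncompartmental analysis.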

[19] = test system: Rattus norvegicus; assay: Cmax in Sprague-Dawley rat assessed as BMS-585248 level at 5 mg/kg, po after 6 hrs; format: ADME, organism-based; parameters: dose 5 mg/kg, route oral; conditions: in vivo
[20] = Clearance in Sprague-Dawley rat at 1 mg/kg, iv; format: ADME, organism-based; parameters: dose 1 mg/kg, route intravenous; conditions: in vivo; method in brief: as §4
[21] = Cmax in dual cannulated portal vein Sprague-Dawley rat at 5 mg/kg, po; format: ADME, organism-based; parameters: dose 5 mg/kg, route oral
[22] = test system: Rattus norvegicus; assay: Prodrug conversion in Sprague-Dawley rat assessed as BMS-585248 level at 1 mg/kg, iv after 5 mins; format: ADME, organism-based; parameters: dose 1 mg/kg, route intravenous; conditions: in vivo; method in brief: as §4
[23] = Half life in Sprague-Dawley rat at 1 mg/kg, iv; format: ADME, organism-based; parameters: dose 1 mg/kg, route intravenous; conditions: in vivo; method in brief: as §4
[24] = test system: Rattus norvegicus; assay: Cmax in dual cannulated portal vein Sprague-Dawley rat assessed as BMS-585248 level at 5 mg/kg, po; format: ADME, organism-based; parameters: dose 5 mg/kg, route oral; conditions: in vivo
[25] = AUC in Sprague-Dawley rat at 1 mg/kg, iv; format: ADME, organism-based; parameters: dose 1 mg/kg, route intravenous; conditions: plasma; method in brief: as §4
[26] = test system: Rattus norvegicus; assay: Cmax in bacitracin, neomycin sulfate and tetracycline treated Sprague-Dawley rat assessed as BMS-585248 level at 5 mg/kg, po; format: ADME, organism-based; parameters: dose 5 mg/kg, route oral; conditions: in vivo
Method in brief: (§5)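 Male rats (n = 3 per group) pretreated 2 days with saline or an antibiotic mix (bacitracin 400 mg/kg BID, neomycin sulfate 400 mg/kg BID, tetracycline 200 mg/kg), then given prodrug 5 mg/kg orally. Plasma to 24 h, stored −20 °C, LC/MS/MS quantitation of prodrug and parent.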

[27] = Cmax in Sprague-Dawley rat at 5 mg/kg, po after 6 hrs; format: ADME, organism-based; parameters: dose 5 mg/kg, route oral; conditions: in vivo
[28] = test system: Rattus norvegicus; assay: Cmax in Sprague-Dawley rat assessed as BMS-585248 level at 5 mg/kg, po; format: ADME, organism-based; parameters: dose 5 mg/kg, route oral; conditions: in vivo; method in brief: as §3
[29] = test system: Rattus norvegicus; assay: Cmax in Sprague-Dawley rat assessed as BMS-585248 level at 25 mg/kg, po; format: ADME, organism-based; parameters: dose 25 mg/kg, route oral; conditions: in vivo; method in brief: as §3
[30] = test system: Rattus norvegicus; assay: AUClast in bacitracin, neomycin sulfate and tetracycline treated Sprague-Dawley rat assessed as BMS-585248 level at 5 mg/kg, po; format: ADME, organism-based, Plasma; parameters: dose 5 mg/kg, route oral, time 0 - last; conditions: in vivo; method in brief: as §5
[31] = test system: Rattus norvegicus; assay: Total AUC in Sprague-Dawley rat assessed as BMS-585248 level at 5 mg/kg, po; format: ADME, organism-based; parameters: dose 5 mg/kg, route oral, time AUCmax; conditions: in vivo; method in brief: as §3
[32] = test system: Rattus norvegicus; assay: Total AUC in Sprague-Dawley rat assessed as BMS-585248 level at 200 mg/kg, po; format: ADME, organism-based; parameters: time AUCmax, dose 200 mg/kg, route oral; conditions: in vivo; method in brief: as §3
[33] = test system: Rattus norvegicus; assay: AUC in dual cannulated portal vein Sprague-Dawley rat assessed as BMS-585248 level at 5 mg/kg, po; format: ADME, organism-based, Plasma; parameters: dose 5 mg/kg, route oral; conditions: in vivo
[34] = test system: Rattus norvegicus; assay: AUC in Sprague-Dawley rat assessed as BMS-585248 level at 5 mg/kg, po; format: ADME, organism-based, Plasma; parameters: dose 5 mg/kg, route oral; conditions: in vivo; method in brief: as §4
[35] = test system: Rattus norvegicus; assay: Total AUC in Sprague-Dawley rat assessed as BMS-585248 level at 25 mg/kg, po; format: ADME, organism-based; parameters: time AUCmax, dose 25 mg/kg, route oral; conditions: in vivo; method in brief: as §3
[36] = AUC in Sprague-Dawley rat at 5 mg/kg, po; format: ADME, organism-based; parameters: dose 5 mg/kg, route oral; conditions: plasma; method in brief: as §4
[37] = test system: Rattus norvegicus; assay: AUClast in Sprague-Dawley rat assessed as BMS-585248 level at 5 mg/kg, po; format: ADME, organism-based, Plasma; parameters: time 0 - last, dose 5 mg/kg, route oral; conditions: in vivo; method in brief: as §5
[38] = Volume of distribution in Sprague-Dawley rat at 1 mg/kg, iv; format: ADME, organism-based; parameters: dose 1 mg/kg, route intravenous; conditions: in vivo; method in brief: as §4
[39] = Drug excretion in bile duct cannulated Sprague-Dawley rat urine at 1 mg/kg, iv up to 2 hrs; format: ADME, organism-based; parameters: dose 1 mg/kg, route intravenous; conditions: read-out: Drug excretion
Method in brief: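 Bile duct/jugular vein cannulated male rats (n = 3) given prodrug 1 mg/kg IV; plasma, bile and urine collected up to 6 h. Biotransformation profiled by UPLC on C18 at 40 °C with gradient elution, positive electrospray full-scan MS and data-dependent MS/MS; relative percentages of prodrug, N-acetyl conjugate and parent reported.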

[40] = Cmax in Sprague-Dawley rat at 200 mg/kg, po; format: ADME, organism-based; parameters: dose 200 mg/kg, route oral; conditions: in vivo; method in brief: as §3
[41] = Total AUC in Sprague-Dawley rat at 200 mg/kg, po; format: ADME, organism-based; parameters: time AUCmax, dose 200 mg/kg, route oral; conditions: in vivo; method in brief: as §3
[42] = AUClast in bacitracin, neomycin sulfate and tetracycline treated Sprague-Dawley rat at 5 mg/kg, po; format: ADME, organism-based; parameters: time 0 - last, dose 5 mg/kg, route oral; conditions: plasma; method in brief: as §5
[43] = Cmax in Sprague-Dawley rat at 75 mg/kg, po; format: ADME, organism-based; parameters: dose 75 mg/kg, route oral; conditions: in vivo; method in brief: as §3
[44] = Cmax in Sprague-Dawley rat at 15 mg/kg, po; conditions: in vivo
[45] = AUClast in Sprague-Dawley rat at 5 mg/kg, po; format: ADME, organism-based; parameters: time 0 - last, dose 5 mg/kg, route oral; conditions: plasma; method in brief: as §5
[46] = Total AUC in Sprague-Dawley rat at 15 mg/kg, po; conditions: in vivo
[47] = test system: Rattus norvegicus; assay: Cmax in bacitracin, neomycin sulfate and tetracycline treated Sprague-Dawley rat at 5 mg/kg, po; format: ADME, organism-based; parameters: dose 5 mg/kg, route oral; conditions: in vivo; method in brief: as §5
[48] = Total AUC in Sprague-Dawley rat at 75 mg/kg, po; format: ADME, organism-based; parameters: time AUCmax, dose 75 mg/kg, route oral; conditions: in vivo; method in brief: as §3

Drug metabolism [1]: Not Active | Drug metabolism [2]: Not Active | half-life [3]: 54 min | AUC [4]: 0.217 µM·h | Drug metabolism [5]: Not Active | Vd [6]: 0.3 L/kg | Drug metabolism [7]: Not Active | Cmax [8]: 139 nM | Drug metabolism [9]: Not Active | EC50 [10]: 1.76 nM | AUC [11]: 8.064 µM·h | solubility [12]: 1760 µg/mL | Drug metabolism [13]: Not Active | Papp [14]: 1.5 ×10⁻⁶ cm/s | clearance [15]: 13.8 mL/min/kg
SMILES: N[n+]1ccn(-c2ncc(F)c3c(C(=O)C(=O)N4CCN(C(=O)c5ccccc5)CC4)c[nH]c23)n1.[Cl-]

Cmax [16]: 77000 nM | AUC [17]: 0.035 µM·h | AUC [18]: 3.22 µM·h | Cmax [19]: 3120 nM | clearance [20]: 23 mL/min/kg | Cmax [21]: 74 nM | Drug metabolism [22]: Active | half-life [23]: 18 min | Cmax [24]: 2140 nM | AUC [25]: 1.55 µM·h | Cmax [26]: 79 nM | Cmax [27]: 23 nM | Cmax [28]: 1300 nM | Cmax [29]: 12000 nM | AUClast [30]: 0.148 µM·h | AUC [31]: 8 µM·h | AUC [32]: 996 µM·h | AUC [33]: 23.873 µM·h | AUC [34]: 28.098 µM·h | AUC [35]: 72 µM·h | AUC [36]: 0.0208 µM·h | AUClast [37]: 0.112 µM·h | Vd [38]: 0.29 L/kg | dose excreted at 2 h [39]: 80%
SMILES: N[n+]1ccn(-c2ncc(F)c3c(C(=O)C(=O)N4CCN(C(=O)c5ccccc5)CC4)c[nH]c23)n1.O=C([O-])C(F)(F)F

dose excreted at 2 h [39]: 16.5%
SMILES: CC(=O)N[n+]1ccn(-c2ncc(F)c3c(C(=O)C(=O)N4CCN(C(=O)c5ccccc5)CC4)c[nH]c23)n1

Cmax [40]: 11000 nM | AUC [41]: 145 µM·h | AUC(0-t) [42]: 13.8 µM·h | Cmax [43]: 8400 nM | Cmax [44]: 6600 nM | AUC(0-t) [45]: 47.5 µM·h | AUC [46]: 42 µM·h | EC50 [10]: 0.06 nM | Cmax [47]: 18 nM | AUC [48]: 115 µM·h | dose excreted at 2 h [39]: 3.5%
SMILES: O=C(C(=O)N1CCN(C(=O)c2ccccc2)CC1)c1c[nH]c2c(-n3ccnn3)ncc(F)c12
